These results are taken from ChEMBL document CHEMBL1128557, “Synthesis, antitumor activity, and chemical properties of silaplatin and related platinum (II) and platinum (IV) complexes derived from beta-silyl amines” (J Med Chem, 1995).

A value given as a limit tells only on which side of the number the result lay.

The test system of series [1] is Tumor Cell line. Nature of the series: Evaluated in vitro for the log10 molecular concentration that caused […] tumor growth of 60 human tumor cell lines. In kind it is functional, cell-based. In a few lines:
(§1)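 Cells preincubated 24 h, then exposed to the agent at five 10-fold dilutions (0.01–100 μM for the platinum complexes) for 48 h. Cells fixed in situ and stained; solubilized stain read spectrophotometrically. Panel of leukemia, non-small-cell lung, ovarian and renal lines. Log GI50 or TGI taken per cell line in one experiment, then averaged across lines.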

The test system of series [2] is Tumor Cell line. In words: Evaluated in vitro for the log10 molecular concentration that caused 50 % inhibition of tumor growth of 60 human tumor cell lines. The series is classed as functional, cell-based. The method, boiled down: as §1
For series [3], the system named is Tumor Cell line. Nature of the series: The compound was evaluated in vitro for the log10 molecular concentration that caused 50 % of 60 human tumor cell line kills. The series is classed as ADME, cell-based. The method, boiled down:
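Human tumor cell lines (leukemia, non-small-cell lung, ovarian, renal) were preincubated 24 h. Platinum complexes were then added as five 10-fold dilutions, 0.01–100 μM, for 48 h, followed by in situ fixation and staining, with solubilized stain read spectrophotometrically. Log LC50 (50% cell kill) was averaged across cell lines within one experiment.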

Consider “[Bis(aminomethyl)ethylmethylsilane]tetrachloroplatinum(IV)”, for which the TGI (as a rule, the concentration at which net growth stops) in series [1] was found to be 39.8 µM. Besides, the GI50 – broadly, the concentration giving 50% growth inhibition – in series [2] amounted to 6.17 µM.
With “[Bis(aminomethyl)pentamethylenesilane]dichloropaltinum(II) [listing 1 of 2 here]”, in series [3], the “Log LC50” value is listed as more than -4.01.
For the substance “[Bis(aminomethyl)pentamethylenesilane]dichloropaltinum(II) [listing 2 of 2 here]”, the TGI in series [1] is 67.6 µM. The same substance came in with a GI50 in series [2] of 11.7 µM.
Consider “[Bis(aminomethyl)pentamethylenesilane]tetrachloropaltinum(IV) [listing 1 of 2 here]”, for which, in series [3], the “Log LC50” value is given as more than -4.01.
Substance “[Bis(aminomethyl)pentamethylenesilane]tetrachloropaltinum(IV) [listing 2 of 2 here]” showed a TGI in series [1] of 50.1 µM. For the same substance, the GI50 in series [2] worked out at 4.17 µM.
On to “[Bis(aminomethyl)tetramethylenesilane]dichloropaltinum(II) [listing 1 of 2 here]”, for which the “Log LC50” value in series [3] is more than -4.
For “[Bis(aminomethyl)tetramethylenesilane]dichloropaltinum(II) [listing 2 of 2 here]”, in series [1], the TGI worked out at 89.1 µM. The same substance displayed a GI50 in series [2] of 25.7 µM.
“[Bis(aminomethyl)tetramethylenesilane]tetrachloropaltinum(IV) [listing 1 of 2 here]”: in series [3], the “Log LC50” value was more than -4.
For the substance “[Bis(aminomethyl)tetramethylenesilane]tetrachloropaltinum(IV) [listing 2 of 2 here]”, the TGI in series [1] worked out at 49 µM. In series [2], the GI50 came out at 4.47 µM.
“cis-Bis[[(trimethylsilyl)methyl]amino]tetrachloroplatinum(IV) [listing 1 of 2 here]”: the “Log LC50” value in series [3] was more than -4.06.
For the substance “cis-Bis[[(trimethylsilyl)methyl]amino]tetrachloroplatinum(IV) [listing 2 of 2 here]”, net growth in series [1] stopped (TGI) at 22.9 µM. For the same substance, growth in series [2] was halved (GI50) at 5.89 µM.
